The source made the active and inactive calls. No cut-off for these calls is given here.
Legend:
[1] = Toxicity in Balb/c nude mouse xenografted with human HepG2 cells assessed as change in body weight at 10 mg/kg, iv administered every 2 days for 21 days (reference value: 7.8 % ); format: organism-based; settings: in vivo, 504 h, time 21 day
HepG2 [2] = assay: Antitumor activity against human HepG2 cells xenografted in Balb/c nude mouse assessed as reduction in tumor volume at 25 mg/kg, ig qd administered for 21 days measured at 3 days interval during compound dosing relative to control; format: functional; set-up: scale not given: the % may be the effect or the level left; settings: time 21 day
HepG2 [3] = assay: Induction of apoptosis in human HepG2 cells assessed as PARP cleavage at 2.5 to 20 nM incubated for 24 hrs by western blot analysis; format: functional, cell-based; settings: dose nM 2.5-20, time 24.0 hrs
Procedure, shortened: (§1)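 Lysates (20 μg protein) separated by 10% PAGE and blotted to PVDF. Probed for Bax, Bcl-2, cleaved caspase-3 and cleaved PARP, detected by ECL and quantified by densitometry.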

HCT-116 = assay: Antiproliferation activity against human HCT116 cells assessed as cell growth inhibition measured after 72 hrs by MTT assay; format: functional
Procedure, shortened: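 Cells grown in RPMI-1640 with 10% FBS at 37 °C, 5% CO2, seeded at 4−7 × 10³ cells/well and left to adhere overnight. Exposed to a range of concentrations for 72 h, then MTT (2.5 mg/mL stock) added for 4 h. Formazan dissolved in DMSO and absorbance read at 570 nm. GI50 taken as the concentration giving 50% growth inhibition, reported as mean ± SD of at least three independent experiments.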

HepG2 [4] = assay: Induction of apoptosis in human HepG2 cells assessed as live cells at 10 nM incubated for 12 hrs by Annexin V-PE and 7-AAD staining based flow cytometry (reference value: 92.1%); format: functional
Procedure, shortened: (§2)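 HepG2 cells seeded at 3 × 10⁵ cells/well, adhered overnight, exposed at 5, 10 or 20 nM for 12 or 24 h. Harvested into Annexin V binding buffer and stained with annexin V-PE and 7-AAD for 15 min at room temperature in the dark, then analysed by flow cytometry. Gates: live (−/−), early apoptotic (+/−), late apoptotic (+/+), necrotic (−/+).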

HepG2 [5] = assay: Induction of apoptosis in human HepG2 cells assessed as live cells at 20 nM incubated for 24 hrs by Annexin V-PE and 7-AAD staining based flow cytometry (reference value: 93.2%); format: functional; procedure, shortened: as §2
HepG2 [6] = assay: Induction of apoptosis in human HepG2 cells assessed as live cells at 20 nM incubated for 12 hrs by Annexin V-PE and 7-AAD staining based flow cytometry (reference value: 92.1%); format: functional; procedure, shortened: as §2
HepG2 [7] = assay: Induction of apoptosis in human HepG2 cells assessed as live cells at 5 nM incubated for 12 hrs by Annexin V-PE and 7-AAD staining based flow cytometry (reference value: 92.1%); format: functional; procedure, shortened: as §2
[8] = Lipophilicity, log P of the compound in DMSO and n-octanol at pH 7.4 incubated for 10 hrs under stirred condition by HPLC analysis; format: physicochemical; settings: n-octanol / aqueous phase pH 7.4, pH 7.4
Procedure, shortened: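 Partition between n-octanol and water: mixture stirred at room temperature for 10 h, then left at 4 °C overnight. Each phase analysed separately by HPLC on a C18 column. Log P taken from the ratio of peak areas in n-octanol and water.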

HepG2 [9] = assay: Induction of apoptosis in human HepG2 cells assessed as early apoptotic cells at 5 nM incubated for 24 hrs by Annexin V-PE and 7-AAD staining based flow cytometry (reference value: 4.16 %); format: functional; procedure, shortened: as §2
HepG2 [10] = assay: Induction of cell cycle arrest in human HepG2 cells assessed as accumulation in G2/M phase at 5 nM incubated for 24 hrs by propidium iodide staining based flow cytometry (reference value: 12.59%); format: functional
HepG2 [11] = assay: Induction of apoptosis in human HepG2 cells assessed as necrotic cells at 20 nM incubated for 12 hrs by Annexin V-PE and 7-AAD staining based flow cytometry (reference value: 0.55 %); format: functional; procedure, shortened: as §2
[12] = Aqueous solubility of compound in DMSO at pH 7.4 by HPLC analysis; format: physicochemical; settings: aqueous medium
Procedure, shortened: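 Solubility measured at pH 7.4. DMSO stock (10 mg/mL) diluted in methanol to five levels to build an HPLC peak-area standard curve. Compound added to 1 mL buffer to make a saturated solution, and the peak area of that solution analysed by HPLC on a C18 column. Solubility calculated from the standard curve.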

HepG2 [13] = assay: Induction of cell cycle arrest in human HepG2 cells assessed as accumulation in G1 phase at 20 nM incubated for 24 hrs by propidium iodide staining based flow cytometry (reference value: 60.76%); format: functional
HepG2 [14] = assay: Induction of apoptosis in human HepG2 cells assessed as late apoptotic cells at 10 nM incubated for 12 hrs by Annexin V-PE and 7-AAD staining based flow cytometry (reference value: 2.79%); format: functional; procedure, shortened: as §2
HepG2 [15] = assay: Induction of cell cycle arrest in human HepG2 cells assessed as accumulation in G2/M phase at 20 nM incubated for 24 hrs by propidium iodide staining based flow cytometry (reference value: 12.59%); format: functional
HepG2 [16] = assay: Induction of apoptosis in human HepG2 cells assessed as necrotic cells at 5 nM incubated for 12 hrs by Annexin V-PE and 7-AAD staining based flow cytometry (reference value: 0.55 %); format: functional; procedure, shortened: as §2
HepG2 [17] = assay: Induction of apoptosis in human HepG2 cells assessed as early apoptotic cells at 20 nM incubated for 24 hrs by Annexin V-PE and 7-AAD staining based flow cytometry (reference value: 4.16 %); format: functional; procedure, shortened: as §2
HepG2 [18] = assay: Induction of apoptosis in human HepG2 cells assessed as late apoptotic cells at 10 nM incubated for 24 hrs by Annexin V-PE and 7-AAD staining based flow cytometry (reference value: 2.33 %); format: functional; procedure, shortened: as §2
HepG2 [19] = assay: Induction of apoptosis in human HepG2 cells assessed as increase in Bax expression incubated for 24 hrs by Western blot analysis; format: functional, cell-based; settings: dose nM 2.5-20, time 24.0 hrs; procedure, shortened: as §1
Tubulin (Homo sapiens) = Tubulin (Homo sapiens) (UniProt P68371+Q9H4B7+P0DPH7+P68366+Q13509+Q71U36+P04350+Q3ZCM7+P07437+P68363+Q9BQE3+Q6PEY2+Q13885+Q9BVA1+Q9BUF5); assay: Induction of microtubule cytoskeleton disruption in human HepG2 cells assessed as microtubule shrinkage to the cell border at 10 nM measured after 24 hrs by Hoechst 33342 staining based immunofluorescence confocal microscopy analysis
Procedure, shortened: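 Fixed in ice-cold methanol/acetic acid 3:1, permeabilized 0.3% Triton X-100, blocked 5% BSA. Mouse anti-tubulin overnight at 4 °C, then TRITC anti-mouse IgG 2 h at 37 °C. Imaged by laser scanning confocal microscopy.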

[20] = Selectivity index, ratio of GI50 for cytotoxicity against human L02 cells to GI50 for antiproliferation activity against human HepG2 cells assessed as cell growth inhibition measured after 72 hrs by MTT assay; format: toxicity, cell-based; settings: L02 cells and HepG2 cells, read-out: RatioGI50
Procedure, shortened: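 MTT assay: cells seeded 4–7 × 10³/well, adhered overnight, exposed to a concentration series for 72 h. MTT (2.5 mg/mL stock) added for 4 h, crystals dissolved in DMSO, absorbance read at 570 nm. GI50 is mean ± SD of ≥3 independent experiments. Selectivity = GI50 on normal LO2 / GI50 on HepG2. Resistance fold = GI50 on resistant cells / GI50 on sensitive cells.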

Compound: CCOc1cccc(Nc2nn(C)c3c2Cc2cc(OCC)c(OCCCN)cc2-3)c1
- Activity [1]: 6.9%
- Activity (HepG2 [2]): 57%
- Activity (HepG2 [3]): Active
- GI50 (HCT-116): 2.4 nM
- Activity (HepG2 [4]): 85.2%
- Activity (HepG2 [5]): 50.2%
- Activity (HepG2 [6]): 77.7%
- Activity (HepG2 [7]): 90.4%
- logD at 10 h [8]: 1.7
- Activity (HepG2 [9]): 9.75%
- Activity (HepG2 [10]): 19.78%
- Activity (HepG2 [11]): 1.36%
- solubility [12]: > 1000 µg/mL
- Activity (HepG2 [13]): 3.11%
- Activity (HepG2 [14]): 4.39%
- Activity (HepG2 [15]): 88.46%
- Activity (HepG2 [16]): 0.43%
- Activity (HepG2 [17]): 36.6%
- Activity (HepG2 [18]): 7.19%
- Activity (HepG2 [19]): Dose-dependent effect
- Activity (Tubulin (Homo sapiens)): Active
- selectivity ratio at 72 h [20]: 118
